A short description of experiment [1]: reduced viability of SK-BR-3 breast cancer cells – cell-based, 24 h, human, pilot screen (AID 572;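 active = viability at or below 10% of carrier control in both of two separate runs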;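 note: compound exposure lasted between 18 and 24 h rather than exactly 24 h; 100% = carrier-treated control wells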). Particulars: SK-BR-3 viability, CellTiter-Glo luminescence, at 10 µM, stronger effect = lower value. In general terms: Cellular ATP, detected with luciferase, serves as a proxy for viable cell number.
Experiment [2] can be described thus: HUVEC growth inhibition – cell-based, human, primary screen (AID 575).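 Note: 100% = median of untreated cell wells with 0.1% DMSO on each plate.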 Particulars: HUVEC proliferation, CellTiter-Glo luminescence, 72 h; at 10 µM; stronger effect = lower value. Put shortly: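 System – primary HUVEC, no more than 12 passages · Medium – Low-serum (2% FBS) EBM, supplemented · Times – 72 h exposure, 37 °C, 5% CO2, 30 min RT equilibration · Measured by – luminescent ATP assay · Read-out – % viability relative to median vehicle-well signal on each plate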

Experiment [3] is described as follows: MRP1 drug-resistance reversers in H69AR cells – cell-based, doxorubicin co-treatment, pilot screen (AID 601;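 active = viability loss from added drug above about 55%, and viability with drug at most 40%, in both replicates, limit read from the data, passing the limit was not always enough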). Particulars: CellTiter-Glo, 72 h, at 10 µM; for differential viability (reversal): stronger effect = higher value.
Experiment [4] can be described thus: yeast transport mutant growth inhibition pilot in 384-well plates, post-Golgi transport modulator project (AID 636; in the data active = inhibition above about 31%). Particulars: absorbance 615 nm, about 18 h, stronger effect = higher value.
Experiment [5] in a line: growth suppression of yeast trafficking mutant, preliminary HTS, modulators of trafficking downstream of Golgi apparatus project, 1536-format plate, OD 615 nm (AID 637; in the data active = inhibition above about 30%). The following applies: yeast transport mutant growth, absorbance 615 nm, 18 h; stronger effect = higher value.
Where [6] appears, read: H69AR cells + 2 uM doxorubicin, measured here: viability with 2 uM doxorubicin, stronger effect = lower value.
Where [7] appears, read: H69AR cells, compound alone cytotoxicity.

Active and inactive are the calls of the source.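 Rule for the calls, unless noted: active = viability at or below 30% in both replicate assays; inconclusive = viability at or below 30% in just one of the two assays; inactive = the rest.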

For `CCCn1nc(NC(=O)c2cccs2)c2cc3cc(OC)ccc3nc21`, the viability (usually a read-out of living cells in per cent, often relative to untreated cells) in experiment [1] was 102% (inactive); in experiment [2], 56.4% (inactive); in experiment [3] (setting [6]), 81.8%; in experiment [3] (setting [7]) it was 63.1%. Also, in experiment [3] (H69AR cells + 2 uM doxorubicin), the differential viability (reversal) was -18.7% (inactive). The inhibition – broadly, the drop in the measured response relative to a control, in per cent – in experiment [4] was -6.58% (inactive); in experiment [5], 2.58% (inactive).

Consider `CCCSc1ccc2nc(NC(=O)OC)[nH]c2c1`, for which the viability was 95% (inactive) in experiment [1], 43.2% (inactive) in experiment [2], 48.9% in experiment [3] (setting [6]) and 20.3% in experiment [3] (setting [7]). In addition, the differential viability (reversal) in experiment [3] (H69AR cells + 2 uM doxorubicin) was -28.6% (inactive). In addition, the results for the inhibition in experiment [4] and in experiment [5] were -1.56% (inactive) and 0.17% (inactive), respectively.

On to `COc1ccc(-c2ccc(-c3noc(-c4cccs4)n3)c(OC)n2)cc1`, for which the viability in experiment [1] is 77% (inactive); in experiment [2] it was 98.8% (inactive); in experiment [3] (setting [6]), 70.1%; in experiment [3] (setting [7]), 64.6%. In addition, the differential viability (reversal) in experiment [3] (H69AR cells + 2 uM doxorubicin) was -5.54% (inactive). Moreover, the inhibition in experiment [4] is -7.43% (inactive); in experiment [5], -8.73% (inactive).

As to `CCCCCC(=O)O[C@]1(C(C)=O)CC[C@H]2[C@@H]3CCC4=CC(=O)CC[C@]4(C)[C@H]3CC[C@@]21C`, the viability was 93% (inactive) in experiment [1], 4.16% (active) in experiment [2], 2.59% in experiment [3] (setting [6]) and 23.1% in experiment [3] (setting [7]). Besides, the differential viability (reversal) in experiment [3] (H69AR cells + 2 uM doxorubicin) was 20.6% (inactive). For the same compound, the inhibition in experiment [4] is 5.84% (inactive); in experiment [5], -2% (inactive).

Consider `Oc1c(I)cc(Cl)c2cccnc12`, for which the viability is 84% (inactive) in experiment [1], 8.13% (active) in experiment [2], 46.2% in experiment [3] (setting [6]) and 35.8% in experiment [3] (setting [7]). For the same compound, the differential viability (reversal) in experiment [3] (H69AR cells + 2 uM doxorubicin) was -10.4% (inactive). Besides, the inhibition in experiment [4] was 4.55% (inactive); in experiment [5], 8.83% (inactive).

Take `CC1CCN(CCc2nc3cc(NS(=O)(=O)c4ccc(F)cc4)ccc3n2C)CC1`: the viability is 89% (inactive) in experiment [1], 77.6% (inactive) in experiment [2], 55.5% in experiment [3] (setting [6]) and 52.4% in experiment [3] (setting [7]). For the same compound, in experiment [3] (H69AR cells + 2 uM doxorubicin), the differential viability (reversal) was -3.08% (inactive). Moreover, the inhibition in experiment [4] is -2.33% (inactive); in experiment [5], 0.97% (inactive).

Regarding `COC(=O)c1[nH]c2ccc(C)cc2c1NC(=O)CN1CCCC(C)(C)C1`, the viability in experiment [1] was 125% (inactive); in experiment [2] it was 77.6% (inactive); in experiment [3] (setting [6]), 42.2%; in experiment [3] (setting [7]) it was 39.1%. Also, the differential viability (reversal) in experiment [3] (H69AR cells + 2 uM doxorubicin) is -3% (inactive). In addition, the figures for the inhibition in experiment [4] and in experiment [5] were -5.87% (inactive) and 4.91% (inactive), respectively.

`CCn1c(=N)n(CC(=O)c2ccco2)c2ccccc21`: the viability in experiment [1] was 95% (inactive); in experiment [2], 95.5% (inactive); in experiment [3] (setting [6]), 73.2%; in experiment [3] (setting [7]), 34.9%. For the same compound, in experiment [3] (H69AR cells + 2 uM doxorubicin), the differential viability (reversal) is -38.3% (inactive). In addition, the inhibition in experiment [4] was -5.2% (inactive); in experiment [5] it was -4% (inactive).

In the case of `CSc1ccc(-c2cc(=O)c3ccccc3o2)cc1`, the viability in experiment [1] was 110% (inactive); in experiment [2], 48.1% (inactive); in experiment [3] (setting [6]), 73.6%; in experiment [3] (setting [7]), 56.9%. Besides, in experiment [3] (H69AR cells + 2 uM doxorubicin), the differential viability (reversal) is -16.6% (inactive). The inhibition in experiment [4] was -4.13% (inactive); in experiment [5], -4.55% (inactive).

Take `O=C(Nc1cnn(C23CC4CC(CC(C4)C2)C3)c1)c1cnn2c(C(F)(F)F)cc(-c3ccco3)nc12`: the viability was 95% (inactive) in experiment [1], 58% (inactive) in experiment [2], 51.8% in experiment [3] (setting [6]) and 53.3% in experiment [3] (setting [7]). Further, the differential viability (reversal) in experiment [3] (H69AR cells + 2 uM doxorubicin) was 1.52% (inactive). The values for the inhibition in experiment [4] and in experiment [5] were -0.82% (inactive) and 8.39% (inactive), respectively.

On to `O=C(Nc1ccc(-c2nc3ncccc3o2)cc1)c1ccc(Br)o1`, for which the viability in experiment [1] is 97% (inactive); in experiment [2], 104% (inactive); in experiment [3] (setting [6]), 53.2%; in experiment [3] (setting [7]), 49.2%. Further, the differential viability (reversal) in experiment [3] (H69AR cells + 2 uM doxorubicin) was -4.05% (inactive). The values for the inhibition in experiment [4] and in experiment [5] were -2.13% (inactive) and -0.36% (inactive), respectively.

Consider `COc1ccc(C(=O)Nc2ccc(Cl)c(Cl)c2)c(OC)n1`, for which the viability in experiment [1] was 93% (inactive); in experiment [2] it was 83.2% (inactive); in experiment [3] (setting [6]) it was 47.6%; in experiment [3] (setting [7]), 40.5%. In experiment [3] (H69AR cells + 2 uM doxorubicin), the differential viability (reversal) is -7.11% (inactive). The values for the inhibition in experiment [4] and in experiment [5] were -8.53% (inactive) and -4.36% (inactive), respectively.

As to `CC(=O)O[C@]1(C(C)=O)CC[C@H]2[C@@H]3C=C(Cl)C4=CC(=O)CC[C@]4(C)[C@H]3CC[C@@]21C`, the viability in experiment [1] was 104% (inactive); in experiment [2], 93.2% (inactive); in experiment [3] (setting [6]), 54.4%; in experiment [3] (setting [7]) it was 31.2%. Moreover, in experiment [3] (H69AR cells + 2 uM doxorubicin), the differential viability (reversal) was -23.2% (inactive). In addition, the inhibition was -1.3% (inactive) in experiment [4] and -2.5% (inactive) in experiment [5].

Take `O=C(Nc1ccc2[nH]c3c(c2c1)CCCC3)c1ccco1`: the viability in experiment [1] was 82% (inactive); in experiment [2], 73.1% (inactive); in experiment [3] (setting [6]) it was 66.7%; in experiment [3] (setting [7]), 63.1%. Also, the differential viability (reversal) in experiment [3] (H69AR cells + 2 uM doxorubicin) is -3.58% (inactive). Also, the figures for the inhibition in experiment [4] and in experiment [5] were -8.67% (inactive) and -2.73% (inactive), respectively.

`CCOC(=O)c1c(NC(=O)COC(=O)c2c(C)noc2C)sc2c1CCC2`: the viability is 63% (inactive) in experiment [1], 35.6% (inactive) in experiment [2], 47% in experiment [3] (setting [6]) and 47.8% in experiment [3] (setting [7]). In experiment [3] (H69AR cells + 2 uM doxorubicin), the differential viability (reversal) is 0.845% (inactive). In addition, the values for the inhibition in experiment [4] and in experiment [5] were -8.36% (inactive) and -3.87% (inactive), respectively.

Consider `O=S1(=O)Nc2c(ccc3cccnc23)-c2ccccc21`, for which the viability in experiment [1] was 122% (inactive); in experiment [2] it was 8.06% (active); in experiment [3] (setting [6]), 56%; in experiment [3] (setting [7]) it was 49.2%. For the same compound, the differential viability (reversal) in experiment [3] (H69AR cells + 2 uM doxorubicin) was -6.77% (inactive). The inhibition was -7.5% (inactive) in experiment [4] and 9.84% (inactive) in experiment [5].

Regarding `O=C(CSc1nc2cc(S(=O)(=O)N3CCOCC3)ccc2o1)NC1CCCc2ccccc21` (centres undefined), the viability in experiment [1] is 61% (inactive); in experiment [2], 84.7% (inactive); in experiment [3] (setting [6]), 74.4%; in experiment [3] (setting [7]), 70.2%. The differential viability (reversal) in experiment [3] (H69AR cells + 2 uM doxorubicin) was -4.17% (inactive). Further, the inhibition in experiment [4] was -3.6% (inactive); in experiment [5] it was -5.82% (inactive).

On to `N=c1c(C(=O)NCc2ccccc2)cc2c(=O)n3ccccc3nc2n1Cc1ccco1`, for which the viability in experiment [1] was 93% (inactive); in experiment [2], 79.2% (inactive); in experiment [3] (setting [6]), 65.5%; in experiment [3] (setting [7]) it was 52.1%. In addition, the differential viability (reversal) in experiment [3] (H69AR cells + 2 uM doxorubicin) was -13.5% (inactive). In addition, the inhibition was -4.25% (inactive) in experiment [4] and 0.32% (inactive) in experiment [5].

On to `CCCCC(=O)O[C@H]1CC[C@H]2[C@@H]3CCc4cc(O)ccc4[C@H]3CC[C@]12C`, for which the viability in experiment [1] was 82% (inactive); in experiment [2], 1.94% (active); in experiment [3] (setting [6]) it was 6.17%; in experiment [3] (setting [7]), 19.7%. The differential viability (reversal) in experiment [3] (H69AR cells + 2 uM doxorubicin) is 13.5% (inactive). For the same compound, the inhibition in experiment [4] was 4.81% (inactive); in experiment [5], 8.33% (inactive).

As for `Cc1cc(CN2CCN(CCC#N)CC2)c(O)c(C2(C)CCCCC2)c1`, the viability in experiment [1] was 106% (inactive); in experiment [2], 54.2% (inactive); in experiment [3] (setting [6]), 77.1%; in experiment [3] (setting [7]), 64.9%. In addition, the differential viability (reversal) in experiment [3] (H69AR cells + 2 uM doxorubicin) is -12.2% (inactive). Besides, the inhibition was 1.1% (inactive) in experiment [4] and 39.4% (active) in experiment [5].

With `O=C(CN1CCN(Cc2ccc3c(c2)OCO3)CC1)N1CCc2[nH]c3ccc(F)cc3c2C1`, the viability in experiment [1] was 96% (inactive); in experiment [2] it was 58.8% (inactive); in experiment [3] (setting [6]), 61.4%; in experiment [3] (setting [7]), 52.5%. The differential viability (reversal) in experiment [3] (H69AR cells + 2 uM doxorubicin) was -8.87% (inactive). In addition, the inhibition in experiment [4] was -2.13% (inactive); in experiment [5] it was -6% (inactive).

For the compound `COc1ccc2c(c1OC)C(=O)O[C@@H]2[C@H]1c2c(cc3c(c2OC)OCO3)CCN1C`, the viability in experiment [1] is 98% (inactive); in experiment [2] it was 80.8% (inactive); in experiment [3] (setting [6]), 84.1%; in experiment [3] (setting [7]), 31.9%. Further, the differential viability (reversal) in experiment [3] (H69AR cells + 2 uM doxorubicin) was -52.2% (inactive). The inhibition in experiment [4] was -6.36% (inactive); in experiment [5] it was -3.5% (inactive).

The values above are taken from PubChem BioAssay.
